Test system: MS2 coat protein
Assay: apparent Kd, MS2 coat protein; higher = weaker binding; RNA-MaP array; FMN 200 µM where present
Outline: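 SNAP-549-labelled MS2 coat protein, doubled from 0.7 or 1.5 nM to 3 µM, was titrated over designs transcribed by stalled E. coli RNA polymerase on Illumina sequencing-chip clusters. Titrations were run without and then with constant ligand in 100 mM Tris-HCl pH 7.5, 80 mM KCl, 4 mM MgCl2, BSA, DTT, yeast tRNA and Tween-20. The apparent Kd is the median of filtered per-cluster fits to green signal normalised to red-channel RNA signal and control-cluster median Fmax.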

[1] = designed as: OFF switch for flavin mononucleotide, no ligand
[2] = ligand present: flavin mononucleotide, designed as: OFF switch for flavin mononucleotide
[3] = designed as: ON switch for flavin mononucleotide, no ligand
[4] = ligand present: flavin mononucleotide, designed as: ON switch for flavin mononucleotide

Row | Sequence | apparent Kd [1] [nM] | apparent Kd [2] [nM] | apparent Kd [3] [nM] | apparent Kd [4] [nM]
1 | CGAGCCUAUGUAAGGAUAUCACGAUAAAACCAGCGUGAGAAGGUACAUGAGGAUCACCCAUGUUCACGACUGGC | 13.9 | 14.7 | – | –
2 | GCGUCACAAUUAGAACCAAUACGAACAUGAGGAUCACCCAUGUAGGAUAUGCUAGAAGUUGAGUUGCAGAAGGACAUAUAACGC | 12 | 10.9 | – | –
3 | ACAAAUGGAGGAUAUACAUGAGGAUCACCCAUGUAUAUCCUACAUGUGUGAUAAUAAUGUAGAAGGCCAUUUGA | 13.7 | 12 | – | –
4 | UAUUUAAUCAUAGGAUAUAGUGUGUAAUUUGGACUAGAAGGAUGAAACAUGAGGAUCACCCAUGUGGUAAAUGGGAUACAUUCC | – | – | 73.5 | 94.5
5 | GGUUGGCAGCUAGGAUAUGGGCGGUCACAUGAGGAUCACCCAUGUCAACAUCAAAACCAGAUUAACCAGAAGGAGCUGCGGGUU | – | – | 14.8 | 87.7
6 | ACAAGAUCAGGAUAUACAUGAGGAUCACCCAUGUAUAUAAAAAAAGGGCUUUCUACAUGUAGAAGGGAUCUUGU | 29.9 | 37 | – | –
7 | ACAUGAGGAUCACCCAUGUAUUUGUAGGAUAUACACAAUUAUUUAUUACUCUAAUUAAUAUGUUUGUAGAAGGACACUGCAUGA | 11.5 | 11.9 | – | –
8 | AACGUGUAAGGAUAUGCUGCUCGUCACGAAAGUGAUGAGUAGCAGAAGGUACAUGAGGAUCACCCAUGUAAAGA | 31.8 | 67 | – | –
9 | GUAUCGUAUGUGAGGAUAUAUUAAACCUUGGAUUUGUAGAAGGCACAUGAGGAUCACCCAUGUCCUAGUGGUCC | 29.4 | 33.3 | – | –
10 | UUAAAUCAUGUAGGAUAUGCGUGGCGAAGCUAUGCAGAAGGACAUGAGGAUCACCCAUGUUCUGCGGUCUGCGUACAGAUCGCU | 18.3 | 155 | – | –
11 | CGGCCGCUACGCCGGCUCGACGCACAGGAUAUGCAGUUACAUGAGGAUCACCCAUGUGGCCAUGUGCAGAAGGGUGAUUCGCGA | – | – | 135 | 43.6
12 | UAGUAUAAGGGCAUUACACAUGAGGAUCACCCAUGUACGUUAGAGGAUAUGCAUUACAGUUGAACGUAGAAGGUUAGAGAAGGG | 73.6 | 80.3 | – | –
13 | GCCGAUUAAGUGAGGAUAUACCUAUGGAUACAUAGGUAGAAGGCACAUGAGGAUCACCCAUGUUCCUCAUCGGC | 16.8 | 132 | – | –
14 | GAUGCAUAUGAGAAGGCGAUCAUGAAACAUGAUCGAGGAUAUCAUGUAAACAUGAGGAUCACCCAUGUAUGGGAAAAGUGCAUC | – | – | 72.4 | 11.4
15 | AGCUGUGGCCGAGGAUAUCUAAAACUCAAAACCGAAAUAUAAUCGGACAUGAGGAUCACCCAUGUAGAGAAGGCGGUCUCAGCA | 78.8 | 157 | – | –
16 | GUCUCGAUGUAAGGAUAUGCAGUGGAUAACACUGCAGAAGGUACAUGAGGAUCACCCAUGUAACUCUAAUAAUAAUAACGAGAC | 13.1 | 17.3 | – | –
17 | AACUUGUCAGGAUAUCUUACAUUUGCAUCUUAGUUACCAUUGGAGAAGGGACAUGAGGAUCACCCAUGUUUGGU | 37.1 | 32.2 | – | –
18 | GCCAACUCAUGAGGAUAUGGCACCUUAUUGGUGCCAGAAGGCGUGUCUAUUGACAUGAGGAUCACCCAUGUAUUAUAGUUGGCA | – | – | 678 | 105

Row | Sequence | apparent Kd [1] [nM] | apparent Kd [2] [nM] | apparent Kd [3] [nM] | apparent Kd [4] [nM]
19 | AGGUGUCCUGAGAAAUUUCUCCACAUGAGGAUCACCCAUGUAGAGGAUAUCGACGCUGUGCGGUUCGAGAAGGCUACACUAAUU | 6.54 | 22.7 | – | –
20 | CGUCUGUCAGGAUAUAGUUACGUAGACAUGAGGAUCACCCAUGUGACGUGGGACUAGUGACUAGAAGGGACGAACG | 22.3 | 52.5 | – | –
21 | CGAUAGGACAGAGGAUAUACACAUGAGGAUCACCCAUGUGAUUUCAACGCGAAAGCGCCAAACAUGUAGAAGGCUGUCCUAUCG | 25.9 | 16.4 | – | –
22 | AGCUACGUUUCGUAGCAGCUAGGUGAGGAUAUCCACUCAACAUGAGGAUCACCCAUGUAAACAUGGGAGAAGGCGCCUAGAAAG | – | – | 63.4 | 9.63
23 | GCUCUAUGCUAGAAGGCGUGAAACAUGAGGAUCACCCAUGUCAGAGAAAUGAGGAUAUAGCAUAGAGCAAAAGACGGAAACGUC | – | – | 11.1 | 5.61
24 | UUAAUGUGAGGAUAUGGUAAAGAUAAGAUGAUGAAAGAACUCCAGAAGGCACAUGAGGAUCACCCAUGUAGAUG | 39.5 | 86.6 | – | –
25 | CAGCGAAAGCUGAAUCUGUAGAGAGAGGAUAUACAUCAUAAGAUGCAUACAUGAGGAUCACCCAUGUAGAAGGCUCUCUACAGU | 5.49 | 6.83 | – | –
26 | GGAUGACAAAGUCAUCCUAAACGAACAUGAGGAUCACCCAUGUAGGAUAUGCUACUGAAACAGUAGCAGAAGGACAUGUGCCUU | 31.1 | 211 | – | –
27 | GAUCAACAUGAGGAUCACCCAUGUGAGGAUAUGUAUCAUAGAUCUUCGGAUCUAUGAUACAGAAGGCAUGUGAA | 76.1 | 101 | – | –
28 | GAGAAGUCAGGAUAUGCUGCUCGUCACUUGCGUGAUGAGUAGCAGAAGGGACAUGAGGAUCACCCAUGUAAAGC | 47.3 | 53.6 | – | –
29 | GAGUGACAUGAGGAUCACCCAUGUGAGGAUAUCGGACGGACCAAAUUAACAAUAUUUGCGAGAAGGCACAUCGG | 88.5 | 130 | – | –
30 | UCGCUGCGAGGAUAUACAUGAGGAUCACCCAUGUACGGGUCCGGGUCUUCGUCCAUUAGUAGAAGGCGCAGUGA | 52.8 | 325 | – | –
31 | CCCGCGUUUCGCGCCUACAUGAGGAUCACCCAUGUUUGUAGGCAGGAUAUCGUCCGCUCUGCGGGCGAGAAGGGCUGUUGUGGU | – | – | 90.8 | 84
32 | CGGAUUAUGUGAGGAUAUAAUCGUUUCCAUUGAUUAGAAGGCACAUGAGGAUCACCCAUGUGGCAUGUAAAGCCAUGUGACGCG | 108 | 109 | – | –
33 | GGAUGACAUAGUCAUCCUUAACGAACAUGAGGAUCACCCAUGUAGGAUAUGCUACUCAACGAGUAGCAGAAGGACAUGUGUCUU | 26.5 | 142 | – | –
34 | AUUACCACGGUAAGGAUAUUGUACGCAGCAUGCGUUAAGAAGGUACAUGAGGAUCACCCAUGUCUUCCGGUAGC | 20.5 | 21.2 | – | –
35 | UGGUCGGAGACAGGAUAUGUGACUGCAUAGUGCACAGAAGGGUCUACAUGAGGAUCACCCAUGUCACCGACCACCAAACAACAA | – | – | 626 | 55.2
36 | CACUCGUGUCUAGGAUAUGAGUGACAAGCGCGAGAUUUUCUCGGCGCUAGCUCAGAAGGAGACAUGAGGAUCACCCAUGUAAGG | 162 | 12 | – | –
